Values belong to the molecule of their own block, whether it stands above or below them.
Columns and labels:
[1] = tested on: CYP1A1 mRNA; experiment: CYP1A1 mRNA expression by RT-PCR in HepG2 cells; details: co-treatment with 250 pmol TCDD or 1 μM DMBA, 24 hours
[2] = tested on: CYP1A1, CYP1A2, CYP1B1 (EROD activity); experiment: EROD activity in intact HepG2 cells; format: cell-based, human; details: 24 hours; for inhibition of TCDD (PAH)-induced EROD activity: 50 μM compound + 250 pmol TCDD; for induction of EROD activity: 50 μM compound alone
[3] = tested on: CYP1A2 mRNA; experiment: CYP1A2 mRNA expression by RT-PCR in HepG2 cells; details: co-treatment with 250 pmol TCDD or 1 μM DMBA, 24 hours
[4] = tested on: CYP1A1 heterogeneous nuclear RNA (hnCYP1A1); experiment: CYP1A1 gene transcription rate; details: HepG2; co-treatment with 250 pmol TCDD or 1 μM DMBA
[5] = tested on: phase II genes; experiment: Phase II gene expression; format: cell-based, human; details: RT-PCR
[6] = tested on: CYP1A2 mRNA; experiment: CYP1A2 mRNA expression by RT-PCR in LS180 cells; details: co-treatment with 250 pmol TCDD or 1 μM DMBA, 24 hours
[7] = target: T1, aryl hydrocarbon receptor (AhR) (Homo sapiens, UniProt P35869); experiment: Chromatin immunoprecipitation; details: HepG2; 50 μM compound + 10 nmol TCDD; 90 minutes; TCDD alone 6.2-fold
T1 sequence (P35869 11-848): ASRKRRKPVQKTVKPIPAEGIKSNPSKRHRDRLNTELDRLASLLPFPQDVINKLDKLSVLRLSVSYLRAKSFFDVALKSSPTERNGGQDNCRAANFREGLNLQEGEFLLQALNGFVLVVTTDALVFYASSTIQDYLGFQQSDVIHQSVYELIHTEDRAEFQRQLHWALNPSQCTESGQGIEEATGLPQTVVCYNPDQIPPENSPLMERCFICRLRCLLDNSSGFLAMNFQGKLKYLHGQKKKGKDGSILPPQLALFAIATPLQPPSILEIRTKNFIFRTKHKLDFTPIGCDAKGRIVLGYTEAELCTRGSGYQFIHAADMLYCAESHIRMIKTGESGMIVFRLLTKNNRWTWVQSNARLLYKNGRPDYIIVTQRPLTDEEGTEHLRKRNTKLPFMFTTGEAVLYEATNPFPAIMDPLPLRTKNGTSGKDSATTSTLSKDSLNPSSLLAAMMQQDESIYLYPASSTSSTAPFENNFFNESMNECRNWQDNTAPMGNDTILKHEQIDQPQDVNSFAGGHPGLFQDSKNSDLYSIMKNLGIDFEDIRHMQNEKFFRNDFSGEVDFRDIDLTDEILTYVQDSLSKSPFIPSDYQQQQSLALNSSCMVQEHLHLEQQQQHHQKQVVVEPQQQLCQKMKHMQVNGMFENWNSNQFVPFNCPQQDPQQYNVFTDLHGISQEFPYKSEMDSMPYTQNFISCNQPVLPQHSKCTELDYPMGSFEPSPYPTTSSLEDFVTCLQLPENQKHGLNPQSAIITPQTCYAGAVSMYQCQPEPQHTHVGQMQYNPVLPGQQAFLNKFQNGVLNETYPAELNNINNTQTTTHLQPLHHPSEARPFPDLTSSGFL

[8] = tested on: CYP1B1 mRNA; experiment: CYP1B1 mRNA expression by RT-PCR in LS180 cells; details: 24 hours; for effect on TCDD- and DMBA-induced CYP1B1 mRNA expression: co-treatment with 250 pmol TCDD or 1 μM DMBA
[9] = tested on: CYP1B1 mRNA; experiment: CYP1B1 mRNA expression by RT-PCR in HepG2 cells; details: 24 hours; for effect on TCDD- and DMBA-induced CYP1B1 mRNA expression: co-treatment with 250 pmol TCDD or 1 μM DMBA
[10] = tested on: LS180 cells; experiment: MTT cell viability assay; format: cell-based, human; details: 0−100 μM, data not shown
In short: (§1)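 Viability was read as MTT tetrazolium reduction in confluent HepG2 (RPMI 1640) or LS180 (Eagle's MEM with Earle's balanced salts) cells at 37 °C, 5% CO2. Test compound was given at 0–100 µmol/L from DMSO stock; final DMSO ≤0.1%.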

[11] = tested on: HepG2 cells; experiment: MTT cell viability assay; format: cell-based, human; details: 0−100 μM, data not shown
In short: as §1

[12] = rats; cited from earlier work
[13] = tested on: CYP1A1 mRNA; experiment: CYP1A1 mRNA expression by RT-PCR in LS180 cells; details: co-treatment with 250 pmol TCDD or 1 μM DMBA, 24 hours
[14] = target: T2, CYP1A1 (Homo sapiens, UniProt P04798); experiment: Recombinant CYP1A1 Supersomes EROD activity; format: biochemical; details: for change of Vmax with increasing compound concentration / nature of CYP1A1 inhibition (Michaelis-Menten kinetic analysis): recombinant CYP1A1 Supersomes
T2 sequence (P04798 1-512): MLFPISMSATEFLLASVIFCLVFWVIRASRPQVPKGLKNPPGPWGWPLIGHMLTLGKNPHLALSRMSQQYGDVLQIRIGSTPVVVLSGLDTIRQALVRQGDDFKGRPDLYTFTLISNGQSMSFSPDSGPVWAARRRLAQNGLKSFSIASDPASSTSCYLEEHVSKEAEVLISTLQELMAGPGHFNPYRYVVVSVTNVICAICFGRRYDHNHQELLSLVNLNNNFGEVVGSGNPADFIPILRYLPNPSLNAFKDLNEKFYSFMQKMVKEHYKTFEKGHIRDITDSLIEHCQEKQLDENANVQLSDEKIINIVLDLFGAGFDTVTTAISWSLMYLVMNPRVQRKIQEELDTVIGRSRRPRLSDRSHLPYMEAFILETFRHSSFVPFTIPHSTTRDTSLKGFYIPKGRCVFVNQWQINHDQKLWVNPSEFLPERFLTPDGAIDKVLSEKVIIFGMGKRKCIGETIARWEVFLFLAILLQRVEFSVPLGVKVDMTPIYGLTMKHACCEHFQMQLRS

[15] = target: T3, CYP1A2 (Homo sapiens, UniProt P05177); experiment: Recombinant CYP1A2 Supersomes EROD activity; format: biochemical
T3 sequence (P05177 1-516): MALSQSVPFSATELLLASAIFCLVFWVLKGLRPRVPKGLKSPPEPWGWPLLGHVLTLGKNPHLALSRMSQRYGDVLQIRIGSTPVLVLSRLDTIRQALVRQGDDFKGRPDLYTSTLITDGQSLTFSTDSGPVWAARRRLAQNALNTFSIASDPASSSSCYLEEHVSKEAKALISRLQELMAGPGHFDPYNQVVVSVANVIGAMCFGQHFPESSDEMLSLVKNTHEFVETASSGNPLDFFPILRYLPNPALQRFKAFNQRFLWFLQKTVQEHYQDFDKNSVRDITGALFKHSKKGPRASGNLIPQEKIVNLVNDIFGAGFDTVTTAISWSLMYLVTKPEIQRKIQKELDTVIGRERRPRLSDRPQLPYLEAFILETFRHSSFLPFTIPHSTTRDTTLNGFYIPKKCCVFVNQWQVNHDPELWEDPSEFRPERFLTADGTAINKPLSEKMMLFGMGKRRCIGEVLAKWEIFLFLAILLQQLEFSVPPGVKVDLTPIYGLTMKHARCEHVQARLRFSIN

[16] = target: T4, CYP1B1 (Homo sapiens, UniProt Q16678); experiment: Recombinant CYP1B1 Supersomes EROD activity; format: biochemical
T4 sequence (Q16678 1-543): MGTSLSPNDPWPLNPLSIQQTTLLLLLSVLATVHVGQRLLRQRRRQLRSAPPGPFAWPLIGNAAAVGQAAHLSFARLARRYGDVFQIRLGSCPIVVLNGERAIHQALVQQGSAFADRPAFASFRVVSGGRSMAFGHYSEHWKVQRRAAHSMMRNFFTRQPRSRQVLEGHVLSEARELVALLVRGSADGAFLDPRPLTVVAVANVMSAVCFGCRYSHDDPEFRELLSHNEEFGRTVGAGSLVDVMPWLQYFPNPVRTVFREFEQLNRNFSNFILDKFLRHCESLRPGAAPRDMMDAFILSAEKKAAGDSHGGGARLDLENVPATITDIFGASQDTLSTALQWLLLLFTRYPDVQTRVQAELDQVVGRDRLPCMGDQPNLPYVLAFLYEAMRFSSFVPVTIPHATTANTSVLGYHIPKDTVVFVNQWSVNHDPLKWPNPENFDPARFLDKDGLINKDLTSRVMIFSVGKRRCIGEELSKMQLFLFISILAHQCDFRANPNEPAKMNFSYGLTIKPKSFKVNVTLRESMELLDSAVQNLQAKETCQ

[17] = tested on: G6PD mRNA; experiment: G6PD mRNA expression by RT-PCR in HepG2 cells; format: cell-based, human; details: 50 μM, 24 hours, over 18S RNA control
[18] = tested on: catalase and glutathione reductase; details: 25 μM; cited from earlier work
[19] = tested on: CYP1A1 heterogeneous nuclear RNA (hnCYP1A1)

Compound: O=C(Cc1ccccc1Nc1c(Cl)cccc1Cl)Oc1ccc(-c2cc(=S)ss2)cc1 [ACS 15, 2-[(2,6-dichlorophenyl)amino]benzeneacetic acid 4-(3H-1,2,dithiol-3-thione-5-yl)phenyl ester]
- effect on TCDD- and DMBA-induced CYP1A1 mRNA expression [1]: inhibited in a concentration-dependent manner
- inhibition of TCDD (PAH)-induced EROD activity [2]: inhibited
- effect on TCDD- and DMBA-induced CYP1A2 mRNA expression [3]: inhibited in a concentration-dependent manner
- effect on TCDD- and DMBA-stimulated hnCYP1A1 expression [4]: abrogated the stimulatory effects
- effect on phase II gene expression [5]: No significant increases
- effect on TCDD- and DMBA-induced CYP1A2 mRNA expression [6]: inhibited in a concentration-dependent manner
- level of activated AhR on co-treatment with TCDD (ChIP) [7]: 2.6 fold
- effect on TCDD- and DMBA-induced CYP1B1 mRNA expression [8]: inhibited in a concentration-dependent manner
- effect on TCDD- and DMBA-induced CYP1B1 mRNA expression [9]: inhibited in a concentration-dependent manner
- cell viability (MTT) [10]: non-toxic
- cell viability (MTT) [11]: non-toxic
- less gastro-intestinal damage than diclofenac [12]: > 90%
- effect on TCDD- and DMBA-induced CYP1A1 mRNA expression [13]: inhibited in a concentration-dependent manner
- change of Vmax with increasing compound concentration [14]: unchanged
- nature of CYP1A1 inhibition (Michaelis-Menten kinetic analysis) [14]: competitive

- effect on TCDD- and DMBA-induced CYP1A1 mRNA expression [1]: similar
- inhibition of TCDD (PAH)-induced EROD activity [2]: inhibited
- induction of EROD activity [2]: 0.46 +/− 0.01 pmoles/min/well
- effect on TCDD- and DMBA-induced CYP1A2 mRNA expression [3]: similar
- effect on TCDD- and DMBA-stimulated hnCYP1A1 expression [4]: similar
- IC50 [15]: 3100 nM
- effect on TCDD- and DMBA-induced CYP1A2 mRNA expression [6]: similar
- effect on TCDD- and DMBA-induced CYP1B1 mRNA expression [8]: similar
- effect on TCDD- and DMBA-induced CYP1B1 mRNA expression [9]: similar
- IC50 [16]: 230 nM
- effect on TCDD- and DMBA-induced CYP1A1 mRNA expression [13]: similar
- IC50 [14]: 40 nM
- change of Vmax with increasing compound concentration [14]: unchanged
- nature of CYP1A1 inhibition (Michaelis-Menten kinetic analysis) [14]: competitive
Compound: CC1=C(CC(=O)Oc2ccc(-c3cc(=S)ss3)cc2)c2cc(F)ccc2/C1=C\c1ccc([S+](C)[O-])cc1 (stereo not shown) [ACS 18, (Z)-5-Fluoro-2-methyl-1-[[4-(methylsulfinyl)phenyl]-methylene]-1H-indene-3-acetic acid 4-(5-thioxo-5H-[1,2]dithiol-3-yl)-phenyl ester]
- cell viability (MTT) [10]: non-toxic
- cell viability (MTT) [11]: non-toxic
- increase in G6PD mRNA expression [17]: 1.5 fold

Compound: COc1ccc(-c2cc(=S)ss2)cc1 [ADT, 5-[p-methoxyphenyl]-1,2-dithiole-3-thione]
- increases in the phase II enzymes catalase and glutathione reductase [18]: less than 2 fold

Compound: Cc1c2ccccc2c(C)c2c1ccc1ccccc12 [DMBA]
- fold increase in CYP1B1 mRNA expression compared to DMSO controls ([8]; TCDD 250 pmol, DMBA 1 μM): 2.5 fold
- fold increase in CYP1B1 mRNA expression compared to DMSO controls ([9]; TCDD 250 pmol, DMBA 1 μM): 8.4 fold
- fold increase in hnCYP1A1 expression over DMSO control levels [19]: 12 fold

Compound: [Na+].[SH-] [NaHS]
- inhibition of TCDD (PAH)-induced EROD activity [2]: not inhibited

- inhibition of TCDD (PAH)-induced EROD activity [2]: not inhibited
Compound: O=C(O)Cc1ccccc1Nc1c(Cl)cccc1Cl [diclofenac]

- inhibition of TCDD (PAH)-induced EROD activity [2]: not inhibited
- induction of EROD activity [2]: 4.45 +/− 0.09 pmoles/min/well
Compound: CC1=C(CC(=O)O)c2cc(F)ccc2/C1=C\c1ccc([S+](C)[O-])cc1 (stereo not shown) [sulindac]

— paper PMC2755634 (Clinical cancer research : an official journal of the …, 2009)
